Experimental data as given in ChEMBL document CHEMBL4350963, “Discovery and Lead-Optimization of 4,5-Dihydropyrazoles as Mono-Kinase Selective, Orally Bioavailable and Efficacious Inhibitors of Receptor Interacting Protein 1 (RIP1) Kinase” (J Med Chem, 2019).

What was measured:
[1] = Chromatographic hydrophobicity index, log D of the compound at pH 7.4 by reverse-phase HPLC analysis; type: physicochemical; conditions: buffer
In short: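 Log D at pH 7.4 was calculated from the retention time on a fast-gradient reverse-phase HPLC run.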

[2] = Volume of distribution at steady state in rat at 1 mg/kg, iv; type: ADME, organism-based; conditions: in vivo, read-out: Vdss
[3] = Time at which mouse plasma concentration stays above in vitro IC50 for RIP1 in mouse L929 cells assessed as reduction in TNFalpha/QVD-Oph-induced necroptosis in mouse at 10 mg/kg/day added to chow pellets; type: ADME, organism-based; conditions: in vivo
[4] = Cmax in rat at 2 mg/kg, po; type: ADME, organism-based; set-up: dose 2 mg/kg, route oral; conditions: in vivo
In short: (§1)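 Rat pharmacokinetics: the iv arm was dosed at 1 mg/kg in 5% DMSO/20% Cavitron aqueous solution. The oral arm was dosed at 2 mg/kg in 5% DMSO/6% Cavitron aqueous solution. Bioavailability was calculated non-crossover, from average exposures in separate oral and iv studies.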

[5] = Unbound brain to blood concentration ratio in C57BL/6 mouse at 9.6 to 96 mg/kg/day added to chow pellets; type: ADME, organism-based; conditions: po, read-out: K(p,uu,brain)
[6] = Oral bioavailability in rat at 2 mg/kg; type: ADME, organism-based; conditions: in vivo
[7] = AUC (0 to infinity) in rat at 1 mg/kg, iv; type: ADME, organism-based; set-up: dose 1 mg/kg, time infinity, route intravenous; conditions: in vivo; in short: as §1
[8] = Time at which mouse plasma concentration stays above in vitro IC90 for RIP1 in mouse L929 cells assessed as reduction in TNFalpha/QVD-Oph-induced necroptosis in mouse at 100 mg/kg/day added to chow pellets; type: ADME, organism-based; conditions: in vivo
[9] = Tmax in rat at 2 mg/kg, po; type: ADME, organism-based; conditions: in vivo
[10] = AUC (0 to infinity) in rat at 2 mg/kg, po; type: ADME, organism-based; set-up: dose 2 mg/kg, route oral, time infinity; conditions: in vivo; in short: as §1

Structure (SMILES)	chromatographic logD [1]	also measured
CC(C)(C)C(=O)N1N=CCC1c1c[nH]cn1 (configuration not stated)	1.7	–
CC(C)(C)C(=O)N1CCOCC1c1ccccc1 (configuration not stated)	4.7	–
N#Cc1cc(N2CCC(C(=O)N3N=CC[C@H]3c3cc(F)cc(F)c3)CC2)ncn1	5	Vd [2]: 4.6 L/kg; Time [3]: > 24 h; Cmax [4]: 0.215 µg/mL; Kp uu [5]: 2.5; bioavailability [6]: 88%; AUC(0-inf) [7]: 0.41 µg·h/mL; Time [8]: > 24 h; Tmax [9]: 30 min
O=C(C1CCOCC1)N1N=CCC1c1ccccc1 (configuration not stated)	3.1	AUC(0-inf) [10]: 0.044 µg·h/mL; Cmax [4]: 0.095 µg/mL; Tmax [9]: 5 min
Cc1ccc(C2CC=NN2C(=O)C(C)(C)C)cc1F (configuration not stated)	6.6	–
CC(C)(C)C(=O)N1CCNCC1c1ccccc1 (configuration not stated)	2.5	–
O=C(C1CCN(c2ccncn2)CC1)N1N=CC[C@H]1c1ccccc1	3.2	–
N#Cc1nccc(N2CCC(C(=O)N3N=CC[C@H]3c3cc(F)cc(F)c3)CC2)n1	5.1	–
O=C(C1CCC1)N1N=CCC1c1ccccc1 (configuration not stated)	4.7	–
O=C(c1ccncc1)N1N=CCC1c1ccccc1 (configuration not stated)	2.7	–
CC(C)C(=O)N1N=CCC1c1ccccc1 (configuration not stated)	4.4	–
O=C(c1cc[nH]n1)N1CCC(C(=O)N2N=CCC2c2ccccc2)CC1 (configuration not stated)	2.4	–
CC(C)(C)C(=O)N1N=CCC1c1ccncc1 (configuration not stated)	3.2	–
O=C(c1ccccc1)N1N=CCC1c1ccccc1 (configuration not stated)	4.6	–
CC(C)(C)C(=O)N1CCCCC1c1ccccc1 (configuration not stated)	6.7	–
CCC(=O)N1CCC(C(=O)N2N=CCC2c2ccccc2)CC1 (configuration not stated)	3.2	–
O=C(C1CCN(c2ccccc2)CC1)N1N=CC[C@H]1c1ccccc1	6.3	–

Structure (SMILES)	chromatographic logD [1]	also measured
CC(C)(C)C(=O)N1N=CCC1C1CCCCC1 (configuration not stated)	7.3	–
CC(C)(C)C(=O)n1nccc1-c1ccccc1	8.3	–
O=C(c1cscn1)N1CCC(C(=O)N2N=CC[C@H]2c2ccccc2)CC1	3	–
O=C(C1CCCC1)N1N=CCC1c1ccccc1 (configuration not stated)	5.4	–
O=C(C1CCN(C(=O)C(F)(F)F)CC1)N1N=CCC1c1ccccc1 (configuration not stated)	4.9	–
CC1=NN(C(=O)C(C)(C)C)[C@H](c2ccccc2)C1	6.4	–
CC(C)(C)C(=O)N1N=CCC1c1ccc(C(C)(C)C)cc1 (configuration not stated)	8	–
CN1CCC(C2CC=NN2C(=O)C(C)(C)C)CC1 (configuration not stated)	1.4	–
O=C(c1c[nH]nn1)N1CCC(C(=O)N2N=CCC2c2ccccc2)CC1 (configuration not stated)	2	Vd [2]: 1.3 L/kg; AUC(0-inf) [7]: 0.45 µg·h/mL
CC(C)(C)C(=O)N1N=CCC1c1cccc(F)c1 (configuration not stated)	5.9	–
O=C(C1CCN(c2ccccn2)CC1)N1N=CC[C@H]1c1ccccc1	5.1	–
O=C(c1ccccn1)N1CCC(C(=O)N2N=CCC2c2ccccc2)CC1 (configuration not stated)	3.1	–
O=C(C1CCCCC1)N1N=CCC1c1ccccc1 (configuration not stated)	5.9	–
CC(C)(C)C(=O)N1N=CCC1c1cocn1 (configuration not stated)	3	AUC(0-inf) [10]: 0.2 µg·h/mL; Cmax [4]: 0.345 µg/mL; Tmax [9]: 5 min
Cc1nnc(N2CCC(C(=O)N3N=CC[C@H]3c3ccccc3)CC2)o1	3.2	Vd [2]: 1.6 L/kg; AUC(0-inf) [7]: 0.8 µg·h/mL
O=C(c1cccnc1)N1N=CCC1c1ccccc1 (configuration not stated)	2.7	–
CC(C)(C)C(=O)N1N=CCC1c1ccccn1 (configuration not stated)	3.5	–
